We go through 18 compounds from article PMC3680370 (Journal of medicinal chemistry, 2012).

In data set [1] the test system is primary cortical cultured neurons. Briefly: Transient OGD followed by reoxygenation in primary neuronal cultures. Format: cell-based, rat. The note with it: for neuroprotection against OGD: primary neurons, 50 μM. Put shortly: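 Cortical neurons came from E17 Sprague Dawley rat embryos. They were plated at 3×10^5 cells/cm2 on poly-L-lysine, then kept in serum-free neurobasal/B27 medium. On day 8–10, cultures had 2 h OGD at 37°C (95% N2/5% CO2) in deoxygenated, glucose-free HEPES-buffered salt solution, pH 7.4. They then had 24 h normoxic reoxygenation in fresh medium. Test compound (50 μM) was present throughout. Viability was read by MTT, death by LDH.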

The test system of data set [2] is primary cortical cultures. Format: cell-based, rat. Conditions: drug 50 μM; for effect of GABAA blockade by picrotoxin on neuroprotection: picrotoxin 100 μM added 1 h before glutamate 100 μM, MTT at 24 h. Put shortly: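 Cortical neurons from E17 Sprague Dawley rat embryos, plated at 3×10^5 cells/cm2 on poly-L-lysine and switched to serum-free neurobasal/B27 at 24 h, were used at 10–11 DIV. Picrotoxin 100 μM was given 1 h before glutamate 100 μM, or omitted in a parallel run. Test compound or muscimol (50 μM final) followed 1 h after glutamate. MTT survival at 24 h was normalised to vehicle controls; mean ± SEM, n=6.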

Data set [3] can be described thus: Brain bioavailability by LC-MS/MS. Format: in vivo. The note with it: mice, 20 min after i.p. administration; for MZ metabolite in the brain after NO-chimera administration: metabolite 22a from 32a, 26 from 28. An outline of the steps: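 Male C57BL/6 mice (8–10 weeks, 20–25 g) got one i.p. dose of 4.5 μmol/kg, equimolar with the parent methylthiazole, at 0.1 ml/25 g; four mice per drug. Brains were taken 20 min post-dose and extracted with cold acetonitrile/MeOH (1:1) plus internal standard. After homogenising, 4°C centrifugation and re-extraction, extracts were cleared at −20°C and dried under N2. Analytes were measured by C18 HPLC (formic acid gradient).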

The nature of data set [4]: Stability of NO-chimera in neutral phosphate buffer. It counts as physicochemical. Conditions: for stability in phosphate buffer: phosphate buffer 100 mM, pH 7.4, room temperature, HPLC-UV or LC-MS. Put shortly:
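NO-chimeras were incubated in 100 mM phosphate buffer, pH 7.4, at room temperature in the HPLC autosampler. Aliquots were injected repeatedly, at intervals set by each compound's stability (about 7 or 67 min). Analysis used reverse-phase C18 HPLC with UV at 254 nm and a water/methanol vs acetonitrile gradient with 0.1% formic acid. Percent remaining was the parent:internal-standard peak-area ratio over the time-zero value.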

The subject of data set [5] is rat primary cortical neurons. Put plainly: NMDA induced cytotoxicity in primary neurons. It counts as cell-based. Conditions: NMDA 100 μM; compounds 50 μM.
Data set [6] concerns rabbits. Conditions: cited from earlier work.
In data set [7] the test system is SH-SY5Y cell cultures. Briefly: Excitotoxic insults. Format: cell-based, human. The note with it: excitotoxic insults including glutamate, NMDA, OGD; data not shown.
Data set [8] deals with rats with cognitive deficits in the cholinergic systems of the basal forebrain. Conditions: cited from earlier work.

With `Cc1ncsc1C(c1ccccc1)n1cc(-c2cncc(O)c2)nn1` (centres unmarked) [compound 16, 5-[1-[(4-Methyl-5-thiazolyl)phenylmethyl]-1H-1,2,3-triazol-4-yl]-3-pyridinol], in data set [1], the “neuroprotection against OGD” value was “retained neuroprotective efficacy comparable to CMZ”.

As for `Cc1ncsc1C(CO)c1ccccc1` (stereo not drawn) [22a, β-phenyl-4-methyl-5-thiazoleethanol], the “effect of GABAA blockade by picrotoxin on neuroprotection” value (“effect of GABAA blockade by picrotoxin” for short) in data set [2] is given as “mirrored that by muscimol”.

Regarding `Cc1ncsc1C(CO[N+](=O)[O-])c1ccccc1` (stereo not drawn) [32a, β-phenyl-(4-methyl-5-thiazolyl)ethane-1-nitrate], in data set [3], the “brain bioavailability of NO-chimera” value is “good brain bioavailability” and the “MZ metabolite in the brain after NO-chimera administration” value is “observed in the brain”.

Take `NCc1cc(O)no1` [muscimol, Muscimol, reference compound]: in data set [2] (glutamate 100 μM, 24 h, MTT), the “neuroprotection against glutamate toxicity” value is “effective neuroprotection”. Besides, the “effect of GABAA blockade by picrotoxin” value in data set [2] was “lost and reversed”.

The compound `Cc1ncsc1C(OC(=O)C1(CO[N+](=O)[O-])CC1)c1ccccc1` (centres unmarked) [compound 36, [1-[(nitrooxy)methyl]cyclopropanecarboxyl]-[(4-methyl-5-thiazolyl)phenylmethyl] ester] gave a half-life in data set [4] (phosphate buffer, pH 7.4) of approximately 30 min.

On to `Cc1ncsc1C(NC(=O)C1(CO[N+](=O)[O-])CC1)c1ccccc1` (centres unmarked) [compound 44, N-[(4-methyl-5-thiazolyl)phenylmethyl]-1-[(nitrooxy)methyl]cyclopropanecarboxamide], for which the “stability in phosphate buffer” value in data set [4] was “stable”.

For `Cc1ncsc1C(OCCOCCO[N+](=O)[O-])c1ccccc1` (centres unmarked) [compound 40, 1-nitrooxy-2-[2-[(4-methyl-5-thiazolyl)phenylmethoxy]ethoxy]ethane], the “stability in phosphate buffer” value in data set [4] is reported as “stability over 5 days at room temperature”.

As for `Cc1ncsc1C(CO)n1cc(-c2cccnc2)nn1` (stereo not drawn) [compound 26, [1-[β-(4-Methyl-5-thiazolyl)ethanol]-4-(3-pyridinyl)]-1H-1,2,3-triazole], in data set [2], the “effect of GABAA blockade by picrotoxin” value was “intermediate neuroprotective mechanisms”.

With `Cc1ncsc1C(CO[N+](=O)[O-])n1cc(-c2cccnc2)nn1` (stereo not drawn) [compound 28, β-(4-methyl-5-thiazolyl)-[4-(3-pyridinyl)-1H-1,2,3-Triazole-1-ethane]-1-nitrate], the “stability in phosphate buffer” value in data set [4] is listed as “stability over 5 days at room temperature”. For the same compound, the “MZ metabolite in the brain after NO-chimera administration” value in data set [3] was “readily detected”.

For the compound `Cc1ncsc1C(c1ccccc1)n1cc(-c2cccnc2)nn1` (centres unmarked) [5d, 3-[1-[(4-methyl-5-thiazolyl)phenylmethyl]-1H-1,2,3-triazol-4-yl]pyridine], the “neuroprotection against OGD” value in data set [1] is “excellent neuroprotectant”. For the same compound, the “neuroprotection against NMDA induced cytotoxicity” value in data set [5] is given as “excellent neuroprotectant”.

In the case of `Cc1ncsc1C(CO[N+](=O)[O-])n1nncc1-c1cccnc1` (stereo not drawn) [compound 29, β-(4-methyl-5-thiazolyl)-[5-(3-pyridinyl)-1H-1,2,3-Triazole-1-ethane]-1-nitrate], in data set [4], the “stability in phosphate buffer” value is recorded as “stability over 5 days at room temperature”.

Turning to `Cc1ncsc1C(OCCOCCO)c1ccccc1` (centres unmarked) [compound 41, [2-[(4-methyl-5-thiazolyl)phenylmethoxy]ethoxy]ethanol], in data set [2], the “effect of GABAA blockade by picrotoxin” value is listed as “intermediate neuroprotective mechanisms”.

As to “4-Butyl-1-[(4-methyl-5-thiazolyl)phenylmethyl]-1H-1,2,3-triazole [5a]”, the “% normalized to CMZ after OGD” value in data set [1] (test compounds 50 μM during 2-hour OGD and 24-hour reoxygenation, MTT assay at 24 h normalized to vehicle (0% survival) and CMZ (100% survival), mean ± SEM (n=6)) was 26.8 ± 5.2%.

Turning to `Cc1ncsc1C(NC(=O)OCCCCO[N+](=O)[O-])c1ccccc1` (centres unmarked) [compound 43, N-[(4-Methyl-5-thiazolyl)phenylmethyl]-[4-(nitrooxy)butyl] carbamate], the “stability in phosphate buffer” value in data set [4] is reported as “stable”.

Turning to `Cc1ncsc1C(Cc1ccccc1)O[N+](=O)[O-]` (stereo not drawn) [compound 33, α-(Phenylmethyl)-(4-methyl-5-thiazolyl)methanenitrate], the “stability in phosphate buffer” value in data set [4] is “stability over 5 days at room temperature”.

As for `Cc1ncsc1CCO` [HMZ, 5-(2-hydroxyethyl)-4-methylthiazole], the “anticonvulsant activity” value in data set [6] is “anticonvulsant agent”.

Regarding `Cc1ncsc1CCCl` [CMZ, clomethiazole, reference compound], the “neuroprotection against NMDA induced cytotoxicity” value in data set [5] is on record as “inhibited reproducibly”. The “neuroprotection in SH-SY5Y cells” value in data set [7] is “did not produce robust and reproducible neuroprotection”.

For `Cc1ncsc1CCO[N+](=O)[O-]` [compound 1], in data set [8], the “learning and memory” value was “significantly improved learning and memory”.

One may read the half-life as how long it takes for the measured level to halve. A higher half-life goes with slow decline.
